# V1R ag counter: counter-screen for oxytocin receptor agonists: human V1a receptor agonists; actives 0.25% (n = 320,000); AID 2797; CHO-V1R cells, Fluo-8 calcium fluorescence, agonist mode; 0% DMSO, 100% 3 nM vasopressin; activation, % at 3 µM;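 active = activation above the mean activation of all tested compounds plus 3 SD, per screening run, cut at about 20% in these data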;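 also: signal is peak over basal fluorescence ratio across a 100 second FLIPR read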
# Target sequence (P37288 whole entry, looked up): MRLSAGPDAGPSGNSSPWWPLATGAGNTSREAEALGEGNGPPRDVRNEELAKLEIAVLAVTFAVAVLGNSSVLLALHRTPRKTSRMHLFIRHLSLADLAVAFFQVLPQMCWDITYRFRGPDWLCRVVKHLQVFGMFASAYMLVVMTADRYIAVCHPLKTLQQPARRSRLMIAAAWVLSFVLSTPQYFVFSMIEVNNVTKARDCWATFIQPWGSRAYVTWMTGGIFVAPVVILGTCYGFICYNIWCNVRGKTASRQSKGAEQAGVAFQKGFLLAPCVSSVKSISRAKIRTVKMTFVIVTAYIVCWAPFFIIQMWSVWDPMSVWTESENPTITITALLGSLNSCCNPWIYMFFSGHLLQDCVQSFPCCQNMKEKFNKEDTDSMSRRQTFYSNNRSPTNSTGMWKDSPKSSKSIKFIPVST
# OXTR potentiate: potentiates the human oxytocin receptor response; P30559; CHO-OTR cells, Fluo-8 calcium fluorescence, potentiator mode; 0% = oxytocin EC15, 100% = EC100; activation, % at 3 µM; actives 0.061% (n = 320,000);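 active = activation above that plate's cutoff, the mean activation of tested compounds plus 3 SD, cut at about 6.6% in these data, passing the limit was not always enough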;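 also: 100% uses oxytocin at 75 nM as the full agonist control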
#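 Measured by – Fluo-8 calcium dye fluorescence · Test system – human OTR in CHO cells · Dosing – one concentration, 3.0 µM compound · Controls – EC15 oxytocin alone as 0%, 75 nM oxytocin as 100% · Evaluation – normalized max/min fluorescence ratio, % activation · Timing – 6 min pre-incubation, 100 s read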
# OXTR ag: agonists of human oxytocin receptor | activation, % at 3 µM | CHO-OTR cells, Fluo-8 calcium fluorescence; normalized: DMSO 0%, oxytocin 100% | actives 0.32% (n = 320,000) | AID 2435;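 active = activation above the mean of all tested compounds plus 3 SD, cutoff set per screening run, cut at about 20% in these data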;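 also: peak over basal fluorescence ratio from a 100 s FLIPR kinetic read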
# TAAR1 antag: antagonists of human TAAR1. AID 624466. CHO RD-HGA16 TAAR1, Fluo-8 calcium fluorescence, antagonist. actives 1.5% (n = 360,000). inhibition, % at 3 µM;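 active = inhibition above a per-plate cutoff, the mean inhibition of test compounds on that plate plus 3 SD, cut at about 49% in these data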;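 also: 0% = DMSO plus EC80 beta-PEA response and 100% = DMSO alone without agonist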
# Target sequence (Q96RJ0 whole entry, looked up): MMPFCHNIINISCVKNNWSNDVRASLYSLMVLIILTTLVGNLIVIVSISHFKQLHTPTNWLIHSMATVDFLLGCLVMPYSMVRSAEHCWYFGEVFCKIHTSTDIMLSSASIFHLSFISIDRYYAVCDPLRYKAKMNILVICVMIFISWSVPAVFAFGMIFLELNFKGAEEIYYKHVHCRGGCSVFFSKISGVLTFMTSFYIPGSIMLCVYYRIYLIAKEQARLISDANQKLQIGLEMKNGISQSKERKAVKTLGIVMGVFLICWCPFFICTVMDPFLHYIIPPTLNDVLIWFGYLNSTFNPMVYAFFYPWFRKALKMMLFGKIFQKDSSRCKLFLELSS
#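 Material: CHO RD-HGA16 cells bearing hTAAR1; compound dosing: one-point dosing, 3 µM nominal final; schedule: dye loading 75 min at 37 °C, then 30 min room temperature; measured by: calcium fluorescence with Fluo-8; control set: vehicle and agonist controls; replication: n of 1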
# TAAR1 agonist: human TAAR1 agonism; CHO RD-HGA16 TAAR1, Fluo-8 calcium fluorescence; vehicle wells 0%, saturating PEA agonist 100%; Q96RJ0; AID 624467; activation, % at 3 µM; actives 0.99% (n = 360,000);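 active = activation above the mean activation of all test compounds in the run plus 3 SD, cut at about 38% in these data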
#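 Repeats: no replicates (n 1) | Material: CHO-derived RD-HGA16 cells with stable Gα16 and human TAAR1 | Technique: Kinetic Fluo-8 calcium fluorescence | Schedule: 17-24 h seeding, 75 min 37 °C dye, 30 min RT | Evaluation: % activation from peak over basal fluorescence ratio, DMSO-to-PEA scaled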
# TAAR1 nonsel count: nonselective antagonist in TAAR1 antagonist counter-screen; shares compounds with TAAR1 antag; counterscreen cell line, calcium fluorescence, antagonist mode; inhibition, % at 3 µM; actives 77% (n = 2,400); AID 651780; in the data active = inhibition above about 22%;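 also: CHO-Ga16 host cells stimulated with ATP at an EC80 level; 0% = agonist EC80 plus vehicle and 100% = vehicle without agonist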
# TAAR1 ant conf: human TAAR1 antagonism, confirmed | TAAR1-expressing cells, fluorescence antagonist read-out | shares compounds with TAAR1 antag | actives 40% (n = 2,400) | inhibition, % at 3 µM; in the data active = inhibition above about 49%;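 also: CHO-Ga16 host cells challenged with agonist PEA near its EC80; 0% = agonist at EC80 plus vehicle and 100% = vehicle with no agonist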
# Ga16 nonsel ag: nonselective Ga16 agonism, counter-screen | AID 651953 | actives 18% (n = 2,400) | shares compounds with TAAR1 antag | activation, % at 3 µM | Ga16-expressing cells, calcium fluorescence, agonist counterscreen; in the data active = activation above about 12%;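 also: 0% = vehicle wells and 100% = saturating stimulus response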
# TAAR1 ag counter: TAAR1 agonism, antagonist counter-screen. shares compounds with TAAR1 antag. hTAAR1 cell line, fluorescence activation, agonist mode. activation, % at 3 µM. actives 2% (n = 2,400); in the data active = activation above about 37%;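 also: CHO cells stably expressing TAAR1 with calcium dye readout; 0% = DMSO vehicle and 100% = full agonist response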
# Starred values were filed as active, the others as inactive; . = no result shown. Shown are actives, neighbours in structure and some others; about 2.3% of the full set was active somewhere.
SMILES,V1R ag counter,OXTR potentiate,OXTR ag,TAAR1 antag,TAAR1 agonist,TAAR1 nonsel count,TAAR1 ant conf,Ga16 nonsel ag,TAAR1 ag counter
O=C(c1cc(=O)[nH]c2ccccc12)N1CCN(S(=O)(=O)c2ccc3ccccc3c2)CC1,0.4,6.8,-0.3,67.4*,18.7,30.1*,48.5,8.0,6.1
COc1ccc(CCNC(=O)CNC(=O)c2nn(-c3ccc(OC)c(OC)c3)c(=O)c3ccccc23)cc1OC,0.5,-4.4,-0.8,52.8*,16.9,32.5*,50.6*,11.8*,9.4
O=C(CN1C(=O)C2CC=CCC2C1=O)N1CCN(c2ccc([N+](=O)[O-])cc2)CC1 (stereo not given),3.0,-6.5,2.7,-5.2,1.4,.,.,.,.
CC1CCCN(C(=O)CCS(=O)(=O)c2cc3c(cc2Cl)NC(=O)CO3)C1 (stereo not given),1.5,-3.4,1.2,0.6,1.6,.,.,.,.
Brc1ccc(-c2nc(N/N=C/c3cccnc3)c3ccccc3n2)cc1,0.9,-16.2,0.1,78.2*,15.3,31.3*,48.6*,7.0,3.9
CCCCNC(=O)C1CC(c2cccc([N+](=O)[O-])c2)=NO1 (stereo not given),0.9,-3.7,0.4,13.0,5.4,.,.,.,.
Cn1c(C(=O)Nc2ccc3c(c2)OCCO3)cc2c(=O)n(C)c3ccccc3c21,4.1,-8.0,-0.9,51.7*,3.4,10.0,34.8,7.9,12.5
O=C(/C=C/c1ccc(S(=O)(=O)N2CCOCC2)cc1)N(CCO)Cc1ccccc1,2.4,0.9,2.4,-15.5,5.0,.,.,.,.
COc1ccc(/C=C(\C#N)c2nc3ccc(C)cc3[nH]2)cc1Oc1ccc(C(F)(F)F)cc1[N+](=O)[O-],0.2,-2.2,-0.6,-0.8,3.1,.,.,.,.
Cc1cc(-c2nnc(SCC(=O)N3C(C)CCCC3C)o2)no1 (stereo not given),1.4,-5.9,1.2,-6.7,5.2,.,.,.,.
COc1ccc(-n2nc(C(=O)NCC(=O)Nc3cccc(Cl)c3)c3ccccc3c2=O)cc1OC,0.5,-11.4,-0.2,54.8*,19.7,24.6*,47.8,10.0,11.2
O=C(Nc1ccc(Cl)cn1)C1CCN(c2ncnc3c2nc2n3CCCCC2)CC1,4.0,-14.9,0.4,-7.1,0.3,.,.,.,.
Cc1ccc(-c2nn(-c3ccc(F)cc3)cc2C(=O)NCC2CCCO2)cc1 (stereo not given),-1.3,-6.8,-2.3,10.3,-0.3,.,.,.,.
Cc1cccc(C(=O)Oc2ccc(/C=N/NC(=O)c3ccc(O)cc3)cc2)c1,.,.,.,73.0*,12.7,36.9*,54.3*,9.6,16.7
CCN(CC)S(=O)(=O)c1ccc2nc(NC(=O)c3cccs3)sc2c1,6.2,-21.8,8.1,62.7*,37.1,18.5,36.6,9.6,17.0
Cc1cc(C)c(NC(=O)CCCN2CCCC2)c(C)c1,-0.5,0.9,1.1,-5.0,-1.0,.,.,.,.
COc1ccccc1CCn1cnc(-c2ccc(F)cc2)c1CC(C)C,.,.,.,62.6*,27.1,29.1*,62.1*,11.1,66.4*
COc1ccc2[nH]c3c(N4CCc5ccccc5C4)ncnc3c2c1,9.3,-16.5,7.3,36.1,10.5,.,.,.,.
Cc1ccc(Cl)cc1NC(=O)Nn1cnnc1,-0.5,-3.7,0.3,62.3*,0.6,1.6,-1.2,0.4,0.3
COc1ccc(CC(N)c2csc(Nc3ccccn3)n2)cc1 (stereo not given),.,.,.,6.8,25.5,.,.,.,.
COc1cccc(-c2ncn(CCc3ccccc3OC)c2CC(C)C)c1,.,.,.,62.1*,10.6,39.0*,49.3*,8.2,38.0*
C1CCC(CNc2c3c(nc4nnnn24)CCCC3)CC1,0.2,-7.4,-0.3,-1.9,6.3,.,.,.,.
Cc1ccccc1NC(NC(=O)c1cccs1)C(Cl)(Cl)Cl (stereo not given),-0.4,-5.4,0.5,52.1*,13.4,20.4,38.3,13.3*,15.7
CCOC(=O)c1c(C)[nH]c(C(=O)/C(C#N)=C/c2ccc(OC(F)F)c(OC)c2)c1C,1.5,-6.8,0.6,-30.8,3.8,.,.,.,.
CN(C)CCCn1c2c3ccccc3ccc2c2oc(=O)c3ccccc3c21,.,.,.,4.7,3.0,.,.,.,.
SMILES,V1R ag counter,OXTR potentiate,OXTR ag,TAAR1 antag,TAAR1 agonist,TAAR1 nonsel count,TAAR1 ant conf,Ga16 nonsel ag,TAAR1 ag counter
O=C(Nc1cccc(/C=C/c2ccccn2)c1)c1cc(Cl)ccn1,-0.8,-7.0,-1.4,9.0,0.3,.,.,.,.
CCc1cc2c(COC(=O)c3cccc(NS(C)(=O)=O)c3)cc(=O)oc2cc1O,2.8,-12.3,2.1,64.7*,4.5,33.0*,38.9,4.2,2.1
Cc1ccc(CCNC(=O)C2CCCN(c3nc4ccccc4o3)C2)cc1 (stereo not given),0.6,-4.0,-1.6,49.5*,12.4,23.4*,30.5,4.2,1.3
O=C(COc1ccccc1C(=O)c1cnn(-c2ccccc2)c1)Nc1ccccc1,1.3,-7.9,-0.9,53.2*,1.9,24.0*,40.8,6.1,6.3
CC(C)(C)CN1CCN(Cc2cc3ccccc3[nH]2)CC1CCO (stereo not given),1.7,1.8,2.9,-19.4,4.8,.,.,.,.
CC(=O)c1c(COC(=O)c2cccc(C)c2)nc2ccccc2[n+]1[O-],4.5,-14.0,0.2,50.2*,7.7,28.3*,38.1,8.1,6.9
O=C(Nc1ccc(O)cc1)c1ccc2c(c1)C(=O)N(Cc1ccccc1)C2=O,7.7,-5.1,9.0,63.5*,27.7,21.9*,43.0,13.9*,23.1
COc1ccc(C2=NOC(Cn3nc(C(=O)NCC4CC4)cc3-c3ccccc3)C2)cc1 (stereo not given),-0.2,-12.3,0.8,72.1*,14.2,34.1*,49.3*,6.5,5.2
NC(=O)c1nsc(C(=O)N(Cc2ccco2)C(C(=O)NC2CCCC2)c2ccc(O)cc2)c1N (stereo not given),.,.,.,53.1*,8.8,21.9*,44.7,7.1,6.7
COc1ccc(C(C(=O)NC2CCCCC2)N(Cc2ccco2)C(=O)c2snc(C(N)=O)c2N)cc1 (stereo not given),.,.,.,71.3*,15.3,30.7*,53.2*,9.3,7.6
O=C1N[C@H](Cc2ccccc2)COC(=O)[C@H](Cc2ccc(F)cc2)C/C=C\C[C@@H]1CC(=O)N(CCO)Cc1ccccc1,3.2,-3.6,1.4,54.1*,34.6,32.0*,49.2*,12.3*,16.5
COc1ccc(-c2cc(C(=O)N(C)CC(=O)Nc3cccc(F)c3)c3ccccc3n2)cc1OC,.,.,.,76.4*,14.7,44.0*,60.8*,10.8,8.2
Cc1ccc(NC(=O)c2ccccc2OCC(=O)Nc2ccccc2F)cc1S(=O)(=O)N(C)C,2.7,-11.2,0.9,68.5*,25.7,33.9*,51.6*,10.0,6.0

# Source: PubChem
